Laboratory results reported in paper PMC3089497 (The Journal of Biological Chemistry, 2011).
“And” between values parts separate entries of the source, which are not always exact repeats. Equal values may be shown once. Read-outs that look alike come from different tables or passages of the source. Values belong to the compound of their own block, whether it stands above or below them. Peptide text beside a SMILES is read from it. * marks the point of attachment. Cbz = O=C(OCc1ccccc1)*

Key:
p97 ATPase = p97 ATPase (Mus musculus, UniProt Q01853); experiment: p97 ATPase assay; assay type: biochemical
Chain of p97 ATPase (Q01853 whole entry): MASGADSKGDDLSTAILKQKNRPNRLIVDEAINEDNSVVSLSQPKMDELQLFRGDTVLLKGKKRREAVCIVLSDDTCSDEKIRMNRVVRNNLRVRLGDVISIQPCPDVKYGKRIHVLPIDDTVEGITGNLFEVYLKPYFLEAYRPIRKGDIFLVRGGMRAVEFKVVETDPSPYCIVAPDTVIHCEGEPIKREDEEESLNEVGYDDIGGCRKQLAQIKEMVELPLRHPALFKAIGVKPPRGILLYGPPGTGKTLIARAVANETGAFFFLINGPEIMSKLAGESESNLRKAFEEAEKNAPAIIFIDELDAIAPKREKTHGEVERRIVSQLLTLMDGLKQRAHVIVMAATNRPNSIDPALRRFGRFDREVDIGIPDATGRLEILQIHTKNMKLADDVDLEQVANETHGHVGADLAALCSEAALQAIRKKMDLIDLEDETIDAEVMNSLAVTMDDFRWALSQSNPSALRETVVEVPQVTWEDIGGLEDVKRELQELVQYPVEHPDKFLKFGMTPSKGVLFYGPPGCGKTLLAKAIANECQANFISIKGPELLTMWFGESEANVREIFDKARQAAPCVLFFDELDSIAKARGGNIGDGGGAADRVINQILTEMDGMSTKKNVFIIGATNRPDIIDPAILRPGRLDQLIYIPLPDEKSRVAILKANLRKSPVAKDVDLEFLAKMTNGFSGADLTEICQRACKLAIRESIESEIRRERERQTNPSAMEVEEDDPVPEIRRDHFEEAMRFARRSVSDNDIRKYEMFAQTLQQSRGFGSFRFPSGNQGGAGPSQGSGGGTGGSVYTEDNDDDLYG

Ub^G76V-GFP [1] = experiment: Ub^G76V-GFP reporter accumulation assay; assay type: cell-based, human; details: for Score in Ub^G76V-GFP accumulation screen: rescreen of 160 kinase inhibitors
In short: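 Dual-reporter HeLa cells expressing UbG76V-GFP were seeded at 5000 per well and grown 16 h. They were exposed to DMSO, MG132 or test compound in modified DMEM (no phenol red, folic acid, riboflavin or vitamin B12) for 2–3 h. Two GFP images per well (100-ms exposure) were taken by automated microscopy. Mean GFP intensity per cell area was averaged over about 500 cells, background-corrected using reporter-free cells, and normalized to DMSO-treated cells.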

ODD-Luc [2] = experiment: ODD-Luc reporter degradation assay; assay type: cell-based, human; details: for IC50: Homo sapiens, read-out: IC50 ODD-Luc
Luc-ODC [3] = experiment: Luc-ODC reporter degradation assay; assay type: cell-based, human; details: for IC50: Homo sapiens, read-out: IC50 Luc-ODC
Ub^G76V-GFP [4] = experiment: cells; assay type: cell-based, human; details: for IC50: Homo sapiens, read-out: IC50 Ub^G76V-GFP
C522A-p97 = C522A-p97 (Mus musculus, UniProt Q01853, C522A); experiment: In vitro ATPase assay of C522A-p97; assay type: biochemical; details: compared with wild-type p97
Chain of C522A-p97 (Q01853 whole entry C522A): as the sequence (Q01853 whole entry) above, with C522A counted along it
In short: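 The C522A p97 mutant was made by site-directed mutagenesis of the wild-type p97 plasmid. It was assayed for in vitro ATPase activity beside wild-type p97, and inhibition was read from titration curves of test compound.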

TCRα-GFP = experiment: ERAD reporter TCRα-GFP degradation in HEK293 cells; assay type: cell-based, human; details: 5 or 10 μM, 2 h CHX chase
In short: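 HEK293 cells stably expressing the ERAD reporter TCRα-GFP were pretreated with MG132 and washed. They were then incubated with CHX plus test compound for 2 h before harvest, and reporter levels were assessed by immunoblotting.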

ODD-Luc [5] = experiment: ODD-Luc reporter accumulation assay; assay type: cell-based, human; details: 7.5 μM for 2 h, relative to DMSO
In short: (§1)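 HeLa cells stably expressing UbG76V-GFP were lentivirally transduced with ODD-Luc or Luc-ODC and kept under puromycin (2.5 μg/ml). Cells were seeded at 5000 per well and grown 16 h. They were treated 2–3 h in modified DMEM (no phenol red, folic acid, riboflavin or vitamin B12) containing DMSO, MG132 or test compound. d-Luciferin (1 mg/ml in PBS, stock) was added, followed by 5 min shaking at room temperature. Luminescence was read with […] integration and normalized to DMSO.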

Luc-ODC [6] = experiment: Luc-ODC reporter accumulation assay; assay type: cell-based, human; details: 30 μM for 2.5 h, relative to DMSO
In short: as §1

[7] = read-out: IC50 p97 ATPase, in vitro, WT p97, triplicate, ± S.D.
[8] = IC50 p97 ATPase, in vitro, WT p97, triplicate, ± S.D.

IC50 (p97 ATPase; [7]): 12 ± 5 µM
SMILES: CC[n+]1c(/C=C/N(C)c2ccccc2)n(-c2ccccc2)c2ccc(-c3nc4ccccc4s3)cc21 [Compound 1, Akt inhibitor IV]

IC50 (ODD-Luc [2]): 14 ± 11 µM
IC50 (p97 ATPase): > 50 µM
IC50 (Luc-ODC [3]): 11 ± 5 µM
IC50 (Ub^G76V-GFP [4]): 16 ± 9 µM
SMILES: CCN(CC)CCCCN1c2ccccc2Oc2ccc(Cl)cc21 [Compound 3, Akt inhibitor X]
Score in Ub^G76V-GFP accumulation screen (Ub^G76V-GFP [1]): did not score as positives

IC50 (p97 ATPase; [7]): > 50 µM
SMILES: O=C1c2ccccc2-c2nc3nnnn3nc21 [Compound 4, PDK1/Akt/Flt]

IC50 (p97 ATPase; [7]): 12 ± 1 µM
SMILES: Cc1ccc(S(=O)(=O)/C=C/C#N)cc1 [Compound 9, BAY 11-7082]

IC50 (p97 ATPase; [7]): 13 ± 0.5 µM
SMILES: Cc1ccc(NC2=CC(=O)c3sc(C)nc3C2=O)cc1 [Compound 11, Cdk4 inhibitor III]

IC50 (p97 ATPase; [7]): > 50 µM
SMILES: Cn1nc2c3c(cccc31)C(=O)c1ccccc1-2 [Compound 14, JNK inhibitor, negative control]

IC50 (p97 ATPase; [7]): > 50 µM
SMILES: O=C1NC(=O)c2cc(Nc3ccc(F)cc3)c(Nc3ccc(F)cc3)cc21 [Compound 16, PKCbII/EGFR inhibitor]

IC50 (p97 ATPase; [7]): > 50 µM
SMILES: N#Cc1cnc2cnc(NCc3cccnc3)cc2c1Nc1ccc(F)c(Cl)c1 [Compound 17, Tpl2 kinase inhibitor]

IC50 with Luc-ODC reporter relative to Ub^G76V-GFP and ODD-Luc reporters (Luc-ODC [3]; fold higher): ~3 fold
SMILES: CC(C)C[C@@H](C=O)NC(=O)[C@H](CC(C)C)NC(=O)[C@H](CC(C)C)NC(=O)OCc1ccccc1 [MG132] (Cbz-Leu-Leu-Leu-aldehyde)
Ub^G76V-GFP reporter accumulation (Ub^G76V-GFP [1]; 7.5 μM for 2 h, relative to DMSO): ~20 fold
ODD-Luc reporter accumulation (ODD-Luc [5]): ~20 fold
Luc-ODC reporter accumulation (Luc-ODC [6]): 1.6 fold

Effect on ODD-Luc degradation (in words) (ODD-Luc [2]): strong stabilization
Effect on Luc-ODC degradation (in words) (Luc-ODC [3]): had no effect
SMILES: NS(=O)(=O)OC[C@@H]1C[C@@H](n2ccc3c(N[C@H]4CCc5ccccc54)ncnc32)C[C@@H]1O [MLN4924]
Effect on Ub^G76V-GFP degradation (in words) (Ub^G76V-GFP [4]): had no effect

The remaining lines, values behind:

SMILES: O=c1[nH]c2ccccc2n1C1CCN(Cc2ccc(-c3nc4cc5[nH]cnc5cc4nc3-c3ccccc3)cc2)CC1 [Compound 2, Akt inhibitor VIII]
IC50 (p97 ATPase; [7]): 43 ± 4 µM

SMILES: COc1ccc2c(c[n+](C)c3c4cc5c(cc4ccc23)OCO5)c1OC [Compound 5, Chelerythrine chloride]
IC50 (ODD-Luc [2]): 3.4 ± 0.2 µM
IC50 (p97 ATPase; [8]): 24 ± 11 µM
IC50 (Luc-ODC [3]): 1.9 ± 0.7 µM
IC50 (Ub^G76V-GFP [4]): 2.2 ± 1 µM

SMILES: CO[C@H]1[C@@H](OC)C[C@H](C)[C@@H](OC)C2=CC(=O)C=C(NC(=O)/C(C)=C/C=C\[C@H](OC)[C@@H](OC(N)=O)/C(C)=C/[C@@H]1C)C2=O [Compound 6, Herbimycin A, Streptomyces sp.]
IC50 (ODD-Luc [2]): 5 ± 2 µM
IC50 (p97 ATPase; [8]): > 50 µM
Effect on Luc-ODC degradation (in words) (Luc-ODC [3]): very little activity
IC50 (Luc-ODC [3]): > 30 µM
IC50 (Ub^G76V-GFP [4]): 2.8 ± 1.6 µM

SMILES: O=[N+]([O-])C=Cc1ccc2c(c1)OCO2 [Compound 7, 3,4-methylenedioxy-β-nitrostyrene]
Accumulation of Ub^G76V-GFP (Ub^G76V-GFP [1]; 7.5 or 30 μM, 3 h): < 2 fold
Score in Ub^G76V-GFP accumulation screen (Ub^G76V-GFP [1]): did not score as positives
Activity toward C522A-p97 ATPase (in words) (C522A-p97): poor activity
Degradation of TCRα-GFP (TCRα-GFP): potently blocked
IC50 (ODD-Luc [2]): 5.9 ± 1.5 µM
IC50 (p97 ATPase; [8]): ≤ 10 µM and 1.7 µM
Effect on Luc-ODC degradation (in words) (Luc-ODC [3]): very little activity
IC50 (Luc-ODC [3]): > 30 µM
Stabilization of Ub^G76V-GFP (Ub^G76V-GFP [4]; 1.7 μM): 2 fold
Stabilization of Ub^G76V-GFP (in words) (Ub^G76V-GFP [4]; 7.5 μM): almost complete stabilization
IC50 (Ub^G76V-GFP [4]): 1.6 ± 0.4 µM
IC50 for p97-dependent versus p97-independent reporters (Ub^G76V-GFP [4]; fold lower, Ub^G76V-GFP vs ODD-Luc): 3.5 fold

SMILES: CN[C@@H]1C[C@H]2O[C@@](C)([C@@H]1OC)n1c3ccccc3c3c4c(c5c6ccccc6n2c5c31)C(=O)NC4 [Compound 8, Staurosporine, Streptomyces sp.]
IC50 (p97 ATPase; [7]): > 50 µM

SMILES: CCn1cnc2c(Nc3cccc(Cl)c3)nc(N[C@@H]3CCCC[C@@H]3N)nc21 [Compound 10, Cdk1 Inhibitor, CGP74514A]
IC50 (p97 ATPase; [7]): 17 ± 3 µM

SMILES: O=C1c2ccccc2-[n+]2ccc3c([nH]c4ccccc43)c21 [Compound 12, Fascaplysin]
IC50 (ODD-Luc [2]): 6.9 ± 1.9 µM
IC50 (p97 ATPase; [8]): > 50 µM
Effect on Luc-ODC degradation (in words) (Luc-ODC [3]): very little activity
IC50 (Luc-ODC [3]): > 30 µM
IC50 (Ub^G76V-GFP [4]): 0.9 ± 0.1 µM

SMILES: COC(=O)[C@@]1(O)C[C@H]2O[C@]1(C)n1c3ccccc3c3c4c(c5c6ccccc6n2c5c31)C(=O)NC4 [Compound 15, K-252a, Nocardiopsis sp.]
IC50 (p97 ATPase; [7]): 26 ± 2 µM

SMILES: O=C(O)C=Cc1ccc2c(c1)OCO2 [Compound 18, 3,4-Methylenedioxycinnamic acid]
Effect on Ub^G76V-GFP degradation (in words) (Ub^G76V-GFP [4]): greatly diminished activity
